Sampled rows, rich in hits. Any-hit rate of the full collection: about 3.1%.
KCNK3 block: human KCNK3 channel inhibition, primary screen | O14649 | CHO-KCNK3 thallium flux, FluxOR fluorescence; active compounds read low | B-score at 10 µM | actives 0.84% (n = 340,000);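 active means B-score under library mean minus 4 SD, starting fluorescence ratio at most library mean plus 5 SD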;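 further: more negative B-score means stronger inhibition of thallium flux through KCNK3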
KCNQ1 pot: human KCNQ1 channel potentiation or activation | P51787 | CHO-K1 KCNQ1, thallium flux FluxOR fluorescence; active compounds read high | B-score at 10 µM | actives 0.35% (n = 310,000) | AID 2648;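 active means fluorescence ratio B-score, a plate-corrected score, at least three library SD, with initial intensity B-score within 5 SD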
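System: CHO-K1 cells stably expressing KCNQ1 / Medium: assay buffer for compound exposure, DMSO matched across wells / Reagent: thallium- and potassium-containing depolarizing buffer / Compound: one concentration, matched DMSO / Incubation: 20 min compound pretreatment at room temperature / Measured by: kinetic FluxOR fluorescence, 10 s baseline plus 110 s post-stimulus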
hERG rescue: hERG (human) protection from proarrhythmic block; Q12809; CHO-hERG, FluxOR thallium flux, dofetilide IC70 present; activation (rescue from dofetilide block), less the hit threshold, % at 10 µM; actives 0.51% (n = 310,000); AID 1511;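 active means activation above the mean of controls blocked by dofetilide plus 5 SD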;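 further: thallium influx through hERG after potassium depolarization seen as dye fluorescence rise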
KCNQ1 inh: inhibitors of human KCNQ1 potassium channel | CHO-K1 KCNQ1, FluxOR thallium flux fluorescence; active compounds read high | P51787 | actives 1.3% (n = 310,000) | B-score at 10 µM;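 active means compounds whose thallium flux B-score, printed positive for inhibition, exceeds three library SD while starting fluorescence stays within three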;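 further: channel opened by potassium depolarization with thallium stimulus after 20 min compound exposure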
KCNK9 inh: inhibitors of human KCNK9 two-pore domain potassium channel; Q9NPC2; HEK293 KCNK9, FluxOR thallium flux fluorescence; active compounds read low; B-score at 10 µM; actives 1.2% (n = 310,000); AID 488922;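 active means ratio B-score over 3 SD below the library mean, with starting fluorescence within 5 SD of its mean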;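 further: negative B-score means less thallium flux so channel inhibition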
KCNK3 confirm: confirmation of human KCNK3 two-pore domain potassium channel inhibitors; AID 651638; ratio percent of control, % at 10 µM; actives 99% (n = 2,400); shares compounds with KCNK3 block; CHO-KCNK3 thallium flux, FluxOR fluorescence; 0% buffer, 100% carvedilol maximal block;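 active means ratio percent of control, averaged over triplicates, above buffer control mean plus 5 SD, cut at about 64% in these data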;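 further: ratio is the fluorescence rise from min to max over baseline after thallium stimulus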
KCNK3 noninduced: activity in cells without induced KCNK3 expression; shares compounds with KCNK3 block; non-induced KCNK3 parental cells, FluxOR thallium flux; active compounds read low; thallium flux ratio (lower = more inhibition) at 10 µM; actives 40% (n = 2,400);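 active means thallium flux ratio, averaged over three wells, more than 5 SD below the buffer control mean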;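 further: host cells are CHO cells without KCNK3 induction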
A number is an active result; 0 = inactive; - = no result given.

SMILES	KCNK3 block	KCNQ1 pot	hERG rescue	KCNQ1 inh	KCNK9 inh	KCNK3 confirm	KCNK3 noninduced
O=[N+]([O-])c1ccc(C2CCCC/C2=N/O)c([N+](=O)[O-])c1 (stereo not given)	0	0	0	0	0	-	-
CCOC(=O)c1c(NC(=O)c2cccs2)sc(C)c1CC	-9.8	0	0	0	-7.5	119	0
CC(C)(C)C1CCC(C(=O)Nc2ccccc2N2CCOCC2)CC1 (stereo not given)	0	-	-	-	-	-	-
CC1=CC2=NC(=O)/C(=C/c3coc4ccc(Cl)cc4c3=O)C(=N)N2O1	-9.21	0	0	10	0	133.7	0.0867
CCCCCCNCc1ccc(Br)cc1	-9.68	0	0	0	0	77.3	0
O=C(N/N=C/c1cn(-c2ccccc2)nc1-c1cccnc1)c1ccccc1	-9.5	0	0	0	0	98	0
c1coc(CNc2ncnc3sc4c(c23)CCCCC4)c1	0	0	0	0	0	-	-
O=C(CCNS(=O)(=O)c1ccccc1F)N1CCN(C(c2ccccc2)c2ccccc2)CC1	-8.95	0	0	0	-7.36	101.3	0
CC1CCc2nc3ccccc3c(C(=O)OCC(=O)NC3CCS(=O)(=O)C3)c2C1 (stereo not given)	0	0	0	0	0	-	-
COc1ccc(CCC(=O)N2CCN(S(=O)(=O)c3ccc(OC(F)(F)F)cc3)CC2)cc1	0	-	-	-	-	-	-
COc1ccc(NS(=O)(=O)c2cccc(C(=O)NNC(=O)CN3C(=O)NC(C)(C)C3=O)c2)cc1	0	0	0	0	0	-	-
CCOC(=O)C1=CN(Cc2cccc(-c3ccc(Cl)nc3)c2)S(=O)(=O)N(C)C1C (stereo not given)	0	-	-	-	-	-	-
CCOC(=O)N1CCN(c2nc3ccc(C(=O)c4ccccc4)cc3n3cnnc23)CC1	-11	0	0	0	0	83	0
CCc1cc(C(c2cccc(OC)c2)N2CCOCC2)c(NC(=O)c2ccccc2)s1 (stereo not given)	0	0	0	0	0	-	-
Cc1cccc(N2CCN(CC(O)COc3ccc(Cl)cc3)CC2)c1 (stereo not given)	0	0	0	0	0	-	-
COCCN(C(=S)Nc1cc(C)cc(C)c1)C(C)c1ccco1 (stereo not given)	-9	0	0	0	0	85	0
O=C(COc1ccc2ccccc2c1Br)Nc1ccncc1	0	0	0	0	0	-	-
COC(=O)c1c(S(=O)(=O)NCc2ccccc2)sc(C(=O)O)c1C	-10.8	0	0	0	0	120.7	0.158
CC1(C)Cc2cccc(C(=O)NC3CCN(Cc4ccccc4)CC3)c2O1	-8.84	0	0	0	0	114.0	0
O=c1sc2ccccc2n1COc1ccc(Cl)cc1	-9.1	0	0	0	0	124	0.15
Cc1ccc2c(CN(C)Cc3cccc(Cl)c3)cc(=O)oc2c1C	-8.7	0	0	0	0	126	0
Cc1ccc(S(=O)(=O)NN2C(=O)/C(=C/c3ccc(F)cc3)SC2=S)cc1	0	0	0	0	0	-	-
COc1ccc(-c2csc3nc(-c4cccnc4)nc(Cl)c23)cc1OC	-8.72	0	0	0	0	101.0	0.146
CCN(CC)S(=O)(=O)c1ccc(-c2cc(C(=O)OC)sc2C(F)(F)F)cc1	-9.7	0	0	0	0	109	0
COCCC(=O)N1CCCC(C(=O)c2ccc3c4c(cccc24)CC3)C1 (stereo not given)	-11	0	0	0	0	86	0.15
SMILES	KCNK3 block	KCNQ1 pot	hERG rescue	KCNQ1 inh	KCNK9 inh	KCNK3 confirm	KCNK3 noninduced
Cc1ccc(Br)cc1S(=O)(=O)N1CCN(c2ccccc2)CC1	-11	0	0	0	0	102	0.15
COc1cccc(C(=O)C2CCCN(Cc3cccn3-c3ccccn3)C2)c1 (stereo not given)	0	0	0	0	0	-	-
Cc1sc2nc(CSc3ccccc3)nc(N3CCC(C(N)=O)CC3)c2c1C	0	0	0	0	0	-	-
CC(=O)Nc1ccc2nc3ccccc3nc2c1	0	0	0	0	0	-	-
Cc1cccc(Nc2nc(N)c([N+](=O)[O-])c(N3CC(C)OC(C)C3)n2)c1 (stereo not given)	-9	0	0	0	0	88	0
CC1=C(C)N(C)[C@H](c2ccccc2Br)[C@H](O)C1=O	0	-	-	-	-	-	-
FC(F)(F)c1ccccc1NC(=S)Nc1cccc(Cl)c1	-9.6	0	0	8	0	93	0
CCOc1ccccc1NC(=O)C(OC(=O)c1ccccc1NS(=O)(=O)c1cccs1)c1ccccc1 (stereo not given)	0	0	0	0	0	-	-
O=C(c1ccccc1)c1ccc(Sc2ccc([N+](=O)[O-])cc2)cc1	-8.83	0	0	0	0	115.0	0.146
CC(C(=O)NC1CCCC1)N1CCN(S(=O)(=O)c2ccc(C(C)(C)C)cc2)CC1 (stereo not given)	0	-	-	-	-	-	-
O=C(COc1cccc2ccccc12)N1c2ccccc2CCc2ccccc21	-13	0	0	0	0	120	0.15
CC(C)(C)C(=O)Nc1ccccc1C(=O)NCc1ccco1	-9.28	0	0	0	0	65.3	0
Cc1ccc(S(=O)(=O)NN2C(=O)/C(=C/c3ccc(C(=O)O)cc3)SC2=S)cc1	0	0	0	0	0	-	-
CCOc1ccc(-c2cccc(NC(=O)c3ccc(Br)o3)c2)nn1	-11.7	0	0	0	0	98.0	0
COCCNC(=O)c1cc(S(=O)(=O)N(C)c2ccccc2OC)ccc1C	0	0	0	0	0	-	-
CC(C)Cc1cc(C(=O)N2CCC(N3CCC(C(=O)N4CCOCC4)CC3)CC2)n[nH]1	0	0	0	0	0	-	-
CC1(C)C(c2ccccc2)=NC(c2ccccc2)N1O (stereo not given)	0	0	0	0	0	-	-
CCCC(c1nnnn1Cc1cccs1)N1CCN(c2nc3ccccc3s2)CC1 (stereo not given)	-8.89	0	0	0	-8.07	103.7	0
CCCCCCNS(=O)(=O)c1ccc(Cl)s1	-9.2	0	0	0	0	94	0
CCC(C(=O)Nc1ccccc1F)n1nc(C)c2c(C)n(-c3ccccc3)nc2c1=O (stereo not given)	-11.6	0	0	0	0	89.0	0
C=CCOC(=O)C1=C(C)NC(C)=C(C(=O)OCC=C)C1c1ccc(C)o1	-10	0	0	0	0	104	0
Cc1ccc(S(=O)(=O)c2nnn3c2nc(N2CCN(c4ccccn4)CC2)c2ccccc23)cc1C	0	0	0	0	0	-	-
CCOC(=O)Nc1cccc(NC(=O)c2ccccc2F)c1	-8.77	0	0	0	0	99.7	0
O=C(N/N=C/c1ccc(O)c(Br)c1)c1cc2c(ccc3ccccc32)o1	0	0	0	0	0	-	-

Screening data deposited in PubChem by Johns Hopkins Ion Channel Center.
